Data published in ChEMBL document CHEMBL1134762, “Synthesis and antibacterial evaluation of certain quinolone derivatives” (2001).
Values after ≈ are worked out from the molar mass of the structure shown.

What was measured:
Assay type in all cases: functional
Staphylococcus aureus = assay: Antibacterial activity against methicillin-resistant Staphylococcus aureus
Procedure, shortened: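 Broth dilution MIC against MRSA in Mueller-Hinton broth with 1-5 × 10^5 CFU/mL inoculum. Compounds were serially diluted in DMSO (final DMSO 1%, top concentration 300 µM) and incubated 20-72 h at 37 °C. MIC was read by visual turbidity or microscopy. Vehicle and reference agents served as controls; run in duplicate.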

Streptococcus pneumoniae = assay: Antibacterial activity tested against ampicillin and erythromycin-resistant Streptococcus pneumoniae
Procedure, shortened: (§1)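 Broth MIC against clinical isolates (S. pneumoniae, VRE E. faecalis) in tryptic soy broth with 7% calf serum, inoculum 1-5 × 10^5 CFU/mL. DMSO serial dilutions gave 1% final DMSO and a 300 µM highest concentration. Plates were incubated 20-72 h at 37 °C and read by turbidity or microscopy. Vehicle and reference controls were included; run in duplicate.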

Enterococcus faecalis = assay: Antibacterial activity tested against vancomycin-resistant Enterococcus faecalis; procedure, shortened: as §1

Structure (SMILES) | MIC (Staphylococcus aureus) [µM] | MIC (Streptococcus pneumoniae) [µM] | MIC (Enterococcus faecalis) [µM]
CCn1cc(C(=O)O)c(=O)c2cc(F)c(N3CCNCC3)c(F)c21 | 2.31 (≈ 0.779 µg/mL) | 18.5 (≈ 6.24 µg/mL) | 18.5 (≈ 6.24 µg/mL)
CCn1cc(C(=O)O)c(=O)c2cc(F)c(N3CCN(CC(=O)c4ccc(OC)cc4)CC3)cc21 | 6.7 (≈ 3.13 µg/mL) | > 200 | > 200
O=C(O)c1cn(-c2ccc([N+](=O)[O-])cc2)c2cc(N3CCN(C/C(=N\O)c4ccc(F)cc4)CC3)c(F)cc2c1=O | > 200 | > 200 | > 200
CCn1cc(C(=O)O)c(=O)c2cc(F)c(N3CCN(C/C(=N\O)c4ccc(F)cc4)CC3)c(F)c21 | 0.61 (≈ 0.298 µg/mL) | 6.14 (≈ 3 µg/mL) | 2.05 (≈ 1 µg/mL)
Nc1ccc(-n2cc(C(=O)O)c(=O)c3cc(F)c(N4CCNCC4)cc32)c(F)c1 | 0.97 (≈ 0.388 µg/mL) | 3.9 (≈ 1.56 µg/mL) | 15.6 (≈ 6.25 µg/mL)
COc1ccc(/C(CN2CCN(c3cc4c(cc3F)c(=O)c(C(=O)O)cn4-c3ccc([N+](=O)[O-])cc3F)CC2)=N/O)cc1 | 0.34 (≈ 0.202 µg/mL) | 1.31 (≈ 0.778 µg/mL) | 5.27 (≈ 3.13 µg/mL)
CCn1cc(C(=O)O)c(=O)c2cc(F)c(N3CCN(C/C(=N/NC(N)=O)c4ccccc4)CC3)c(F)c21 | 0.39 (≈ 0.2 µg/mL) | 6.11 (≈ 3.13 µg/mL) | 6.11 (≈ 3.13 µg/mL)
CCn1cc(C(=O)O)c(=O)c2cc(F)c(N3CCN(C/C(=N\OC)c4ccc(OC)cc4)CC3)cc21 | 1.57 (≈ 0.78 µg/mL) | 12.6 (≈ 6.26 µg/mL) | 12.6 (≈ 6.26 µg/mL)
O=C(O)c1cn(-c2ccc([N+](=O)[O-])cc2F)c2cc(N3CCNCC3)c(F)cc2c1=O | 7.27 (≈ 3.13 µg/mL) | 0.46 (≈ 0.198 µg/mL) | 29 (≈ 12.5 µg/mL)
CCn1cc(C(=O)O)c(=O)c2cc(F)c(N3CCN(C/C(=N/N=C(/N)S)c4ccccc4)CC3)c(F)c21 | 0.74 (≈ 0.391 µg/mL) | > 200 | > 200
CCn1cc(C(=O)O)c(=O)c2cc(F)c(N3CCN(CC(=O)c4ccccc4)CC3)cc21 | 7.15 (≈ 3.13 µg/mL) | > 200 | > 200
COc1ccc(C(=O)CN2CCN(c3cc4c(cc3F)c(=O)c(C(=O)O)cn4-c3ccc([N+](=O)[O-])cc3F)CC2)cc1 | 2.7 (≈ 1.56 µg/mL) | 5.41 (≈ 3.13 µg/mL) | 43.2 (≈ 25 µg/mL)
CCn1cc(C(=O)O)c(=O)c2cc(F)c(N3CCN(C/C(=N/NC(N)=O)c4ccccc4)CC3)cc21 | 3.15 (≈ 1.56 µg/mL) | 25.3 (≈ 12.5 µg/mL) | 25.3 (≈ 12.5 µg/mL)
COc1ccc(C(=O)CN2CCN(c3cc4c(cc3F)c(=O)c(C(=O)O)cn4-c3ccc([N+](=O)[O-])cc3)CC2)cc1 | 5.58 (≈ 3.13 µg/mL) | > 200 | > 200
CCn1cc(C(=O)O)c(=O)c2cc(F)c(N3CCN(CC(=O)c4ccc(Cl)cc4)CC3)cc21 | > 200 | > 200 | > 200
COc1ccc(/C(CN2CCN(c3cc4c(cc3F)c(=O)c(C(=O)O)cn4-c3ccc(N)cc3F)CC2)=N/O)cc1 | 0.53 (≈ 0.299 µg/mL) | 1.77 (≈ 0.998 µg/mL) | 5.32 (≈ 3 µg/mL)
CCn1cc(C(=O)O)c(=O)c2cc(F)c(N3CCN(C/C(=N\O)c4ccc(Cl)cc4)CC3)c(F)c21 | 0.59 (≈ 0.298 µg/mL) | 19.8 (≈ 10 µg/mL) | 19.8 (≈ 10 µg/mL)

Structure (SMILES) | MIC (Staphylococcus aureus) [µM] | MIC (Streptococcus pneumoniae) [µM] | MIC (Enterococcus faecalis) [µM]
CCn1cc(C(=O)O)c(=O)c2cc(F)c(N3CCN(C/C(=N\O)c4ccc(OC)cc4)CC3)c(F)c21 | 0.2 (≈ 0.1 µg/mL) | 6.25 (≈ 3.13 µg/mL) | 3.12 (≈ 1.56 µg/mL)
CCn1cc(C(=O)O)c(=O)c2cc(F)c(N3CCN(C/C(=N/N=C(/N)S)c4ccccc4)CC3)cc21 | 1.53 (≈ 0.781 µg/mL) | 24.5 (≈ 12.5 µg/mL) | 12.2 (≈ 6.23 µg/mL)
COc1ccc(/C(CN2CCN(c3cc4c(cc3F)c(=O)c(C(=O)O)cn4-c3ccc([N+](=O)[O-])cc3)CC2)=N/O)cc1 | 1.36 (≈ 0.783 µg/mL) | 10.9 (≈ 6.27 µg/mL) | 21.7 (≈ 12.5 µg/mL)
CCn1cc(C(=O)O)c(=O)c2cc(F)c(N3CCN(C/C(=N\O)c4ccc(F)cc4)CC3)cc21 | 2.13 (≈ 1 µg/mL) | > 200 | > 200
CCn1cc(C(=O)O)c(=O)c2cc(F)c(N3CCN(C/C(=N\O)c4ccc(Cl)cc4)CC3)cc21 | > 200 | > 200 | > 200
CCn1cc(C(=O)O)c(=O)c2cc(F)c(N3CCN(C/C(=N\O)c4ccccc4)CC3)cc21 | 0.44 (≈ 0.199 µg/mL) | > 200 | > 200
O=C(CN1CCN(c2cc3c(cc2F)c(=O)c(C(=O)O)cn3-c2ccc([N+](=O)[O-])cc2)CC1)c1ccc(F)cc1 | > 200 | > 200 | > 200
CCn1cc(C(=O)O)c(=O)c2cc(F)c(N3CCN(C/C(=N\O)c4ccc(OC)cc4)CC3)cc21 | 0.41 (≈ 0.198 µg/mL) | 13 (≈ 6.27 µg/mL) | 3.23 (≈ 1.56 µg/mL)
CCn1cc(C(=O)O)c(=O)c2cc(F)c(N3CCN(CC(=O)c4ccccc4)CC3)c(F)c21 | 1.71 (≈ 0.779 µg/mL) | 13.7 (≈ 6.24 µg/mL) | 13.7 (≈ 6.24 µg/mL)
COc1ccc(C(=O)CN2CCN(c3cc4c(cc3F)c(=O)c(C(=O)O)cn4-c3ccc(N)cc3F)CC2)cc1 | 0.55 (≈ 0.302 µg/mL) | 1.82 (≈ 0.998 µg/mL) | 5.47 (≈ 3 µg/mL)
CCn1cc(C(=O)O)c(=O)c2cc(F)c(N3CCN(C/C(=N\OC)c4ccc(Cl)cc4)CC3)cc21 | – | > 200 | > 200
CCn1cc(C(=O)O)c(=O)c2cc(F)c(N3CCN(CC(=O)c4ccc(OC)cc4)CC3)c(F)c21 | 0.62 (≈ 0.301 µg/mL) | > 200 | > 200
CCn1cc(C(=O)O)c(=O)c2cc(F)c(N3CCN(C/C(=N\N)c4ccc(F)cc4)CC3)cc21 | 1.66 (≈ 0.779 µg/mL) | 26.6 (≈ 12.5 µg/mL) | 26.6 (≈ 12.5 µg/mL)
CCn1cc(C(=O)O)c(=O)c2cc(F)c(N3CCN(CC(=O)c4ccc(F)cc4)CC3)cc21 | 6.87 (≈ 3.13 µg/mL) | > 200 | > 200
CCn1cc(C(=O)O)c(=O)c2cc(F)c(N3CCN(C/C(=N\OC)c4ccc(Cl)cc4)CC3)c(F)c21 | > 200 | > 200 | > 200
CCn1cc(C(=O)O)c(=O)c2cc(F)c(N3CCNCC3)cc21 [NORFLOXACIN] | 4.89 (≈ 1.56 µg/mL) | 19.6 (≈ 6.26 µg/mL) | 9.8 (≈ 3.13 µg/mL)
